# GRK2 inh: human GRK2 inhibition via aptamer displacement; bead flow cytometry, FAM-aptamer displacement from GRK2; P25098; 330,000 tested, 0.59% active; inhibition of aptamer binding, % at 10 µM; AID 488847;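 active = inhibition of aptamer binding above 40%, roughly 3 SD of noise, on plates passing a quality check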;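 note: median bead fluorescence of bound FAM aptamer so fluorescent compounds give negative values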
# B2AR ag: agonists of human beta-2 adrenergic receptor inducing internalization; Am2.2-beta2AR cells, FAP receptor internalization, flow cytometry; response, % (concentration not given with the values); 340,000 tested, 0.43% active; AID 504454;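 active = response above a set limit, near 3 SD of response in nonfluorescent compounds, cut at about 42% in these data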
# Arr AP2 block: blocks beta-arrestin peptide binding to AP2 adaptin | FITC-arrestin peptide / GST-AP2 beads, flow cytometry; AP2 beta2 appendage carries R879A mutation | inhibition, % at 10 µM | 340,000 tested, 0.31% active | AID 504490;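 active = inhibition above a set limit, near 3 SD of compounds lacking own fluorescence, cut at about 54% in these data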
#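 system = GST-tagged AP2 beta2-adaptin appendage (R879A) on 4 µm glutathione beads | reagent = FITC-labelled arrestin peptide probe, 50 nM final | schedule = compound with beads 12 min RT, then probe 1 h RT | signal = HyperCyt-sampled flow cytometry, FL1 channel, ex 488/em 535 nm | read-out = percent response from loss of bead-bound FITC fluorescence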
# Lipid droplet: hepatic lipid droplet formation modulation. AML12 mouse hepatocytes, oleate lipid droplets, BODIPY imaging. 240,000 tested, 0.4% active. AID 1656. inhibition, % at 6.5 µM;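 active = lipid droplet intensity inhibited by at least 50%, with more than 500 cells counted; inconclusive = wells with under 300 cells, treated as cytotoxic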
#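 Test system: AML12 mouse liver cells; schedule: overnight exposure; technique: high-content imaging of BODIPY-stained droplets and DAPI nuclei; read-out: % inhibition of corrected integrated BODIPY droplet signal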
# NTR1 ag: agonists of human neurotensin receptor NTR1; activation, % at 20 µM; AID 493036; 330,000 tested, 0.17% active; P30989; NTR1-U2OS beta-arrestin-GFP spot imaging, agonist mode;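 active = activation at or above 40% of the spot to cytoplasm intensity ratio, with at least 20 cells analyzed; inconclusive = wells under 20 cells, flagged as cytotoxic or low count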
# Target sequence (P30989 whole entry, looked up): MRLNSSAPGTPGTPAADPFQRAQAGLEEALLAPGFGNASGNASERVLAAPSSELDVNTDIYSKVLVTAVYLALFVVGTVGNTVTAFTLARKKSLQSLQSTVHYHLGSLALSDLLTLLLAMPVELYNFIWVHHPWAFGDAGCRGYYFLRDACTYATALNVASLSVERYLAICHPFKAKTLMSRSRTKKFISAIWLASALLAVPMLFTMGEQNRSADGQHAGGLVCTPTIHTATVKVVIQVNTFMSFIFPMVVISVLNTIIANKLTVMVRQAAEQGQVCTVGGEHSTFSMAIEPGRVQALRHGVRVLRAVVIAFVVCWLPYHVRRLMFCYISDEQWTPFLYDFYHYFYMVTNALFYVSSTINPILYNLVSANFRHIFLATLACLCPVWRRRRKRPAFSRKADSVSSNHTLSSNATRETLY
# TAG inh: reduces triacylglycerol accumulation in H9c2 cells; Nile Red lipid (TAG) fluorescence; cells loaded with 200 µM oleic acid; inhibition, % at 12.5 µM; 230,000 tested, 0.66% active;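 active = pattern-corrected inhibition of lipid staining of at least 50% with the nuclear-stain viability signal not falling by more than 50%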
# TAG conf: triacylglycerol accumulation inhibition, confirmation; shares compounds with TAG inh; H9c2 lipid accumulation, Nile Red fluorescence; cells loaded with 200 µM oleic acid; inhibition, % at 12.5 µM; 990 tested, 71% active; AID 651629;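 active = mean inhibition across replicates of 40% or more; inactive = mean inhibition below 40%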
# A number is an active result; n = inactive; u = inconclusive; x = no result given. Only some compounds are listed: those with a hit (about 2% of all), similar ones and a draw of the others.
SMILES,GRK2 inh,B2AR ag,Arr AP2 block,Lipid droplet,NTR1 ag,TAG inh,TAG conf
COc1ccc(CCNC(=O)C2CCC(=O)N2CCc2ccccc2)cc1OC (configuration not stated),n,n,n,n,n,n,x
Cn1c(=O)c([N+](=O)[O-])c(NCC2CCCO2)c2ccccc21 (configuration not stated),n,n,n,n,n,n,x
COc1cc(OC)c(-c2nn3c(-c4ccco4)nnc3s2)cc1OC,x,n,n,x,x,53.6,n
CN(C)CCCN1c2ccccc2Sc2ccccc21,n,n,n,n,n,60.5,47.0
C=CC[C@@H](CC(=O)N(CCO)Cc1ccccc1)C(=O)N[C@H](COC(=O)[C@@H](CC=C)Cc1ccc(F)cc1)C(C)(C)C,n,n,n,x,n,85.4,89.5
CCOC(=O)C1CCCN(C(=O)c2ccc(C(F)(F)F)nc2C)CC1 (configuration not stated),x,x,x,x,x,n,x
Cc1ccc(CNC(=O)c2nccnc2C(=O)O)cc1,n,n,n,n,n,x,x
O=[N+]([O-])c1cccc(S(=O)(=O)N2CN(c3ccc(Br)cc3)c3nc4ccccc4nc32)c1,n,n,n,x,n,62.3,49.0
COc1ccc(NC(=O)COc2cc(C)cc(C)c2)cc1S(=O)(=O)N1CCCCC1,n,n,n,x,n,n,x
O=C(Nc1nccs1)C1CCCCN1S(=O)(=O)c1ccccc1 (configuration not stated),n,n,n,n,n,n,x
COCCNC(=O)c1c[nH]c2ccc(S(=O)(=O)N3CCc4ccccc43)cc2c1=O,n,n,n,n,n,n,x
Cc1ccc(S(=O)(=O)N2CCN(C(=O)COC(=O)CCOc3ccc(C(C)(C)C)cc3)CC2)cc1,n,n,n,x,n,n,x
c1ccc(CCCCc2ccncc2)cc1,x,n,n,x,x,n,x
CCC(=O)Nc1ccc(-c2nnc(-c3ccccc3)o2)cc1,n,n,n,x,n,52.4,43.2
CN1C(=O)c2cccc3c(S(=O)(=O)Nc4ccccc4F)ccc1c23,n,n,n,n,n,x,x
Cc1cccc2sc(NC(=O)C3CCCN(S(=O)(=O)c4cccc5nonc45)C3)nc12 (configuration not stated),n,n,n,n,n,53.7,74.2
Cc1ccc(Cn2c(C(C)Nc3nc(-c4ccc(Cl)c([N+](=O)[O-])c4)cs3)nc3cc(C(F)(F)F)ccc32)cc1 (configuration not stated),n,n,n,x,n,69.6,71.3
COc1ccc(C2=C(C=Nc3c(C)n(C)n(-c4ccccc4)c3=O)C(c3ccccc3C)c3ccccc3O2)cc1OC (configuration not stated),n,n,n,n,n,61.1,n
COc1ccc(CNC(=O)Nc2nc(C(N)Cc3ccc(C(F)(F)F)cc3)cs2)cc1 (configuration not stated),x,x,x,x,x,61.3,n
CNC(=O)c1ccc(-c2sc3nc(N4CCOCC4)c4c(c3c2N)CC(C)(C)OC4)o1,n,n,n,x,n,51.7,66.5
Cc1ccnc2nc(C(=O)OCC(=O)N3CC(C)CC(C)C3)nn12 (configuration not stated),x,n,n,x,n,n,x
Cc1ccc2oc(NC3=NC4(CCCC4)C4=C(CCCC4=O)N3)nc2c1,x,x,x,x,x,54.6,62.2
Cc1sc(NC(=O)c2cccc([N+](=O)[O-])c2)c(C(N)=O)c1-c1ccc(C(C)(C)C)cc1,n,n,n,n,n,81.9,n
COc1ccc(CCNC(=O)c2cc3c(=O)n4cccc(C)c4nc3n(Cc3ccncc3)c2=N)cc1,x,x,x,n,x,x,x
Cc1cc(NC(=O)CC2CCCC2)n(-c2nc3ccccc3[nH]2)n1,n,n,n,x,n,58.9,54.0
COC(=O)c1ccc(COc2ccc(C(=O)c3ccccc3)cc2)o1,n,n,n,n,n,n,x
